Here are results for 16 compounds from ChEMBL document CHEMBL1909628, “Discovery of 6-substituted indole-3-glyoxylamides as lead antiprion agents with enhanced cell line activity, improved microsomal stability and low toxicity” (Eur J Med Chem, 2011).

The nature of data set [1]: Antiprion activity against PrPsc infected in mouse SMB.s15 cells assessed as complete clearance of PrPSc after 5 days by dot blot analysis. The format is cell-based. The note with it: SMB.s15, 120 h. In outline: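 SMB.s15 cells (scrapie-infected, mesodermal origin) in Medium 199 with 10% newborn calf and 5% fetal calf serum, seeded at 12,000 cells/well, 24 h attachment. Compound added from DMSO stock via HBSS dilution, 5 days at 37 °C. Lysates dot-blotted, proteinase K digestion (1 h, 37 °C), guanidine thiocyanate, anti-PrP 6H4 mAb, ECL. Triplicate, PrPSc relative to DMSO-only control.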

The test system of data set [2] is ScN2a. The data set can be described thus: Cytotoxicity against mouse ScN2a cells up to 32 uM. The format is cell-based. In outline:
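ScN2a cells seeded separately in 96-well plates. Calcein cell viability assay run in parallel with the ELISA screen, up to 32 uM maximum.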

Data set [3] in a line: (§1) Toxicity in zebrafish assessed as organism survival at 5 uM treated at 48 hrs post-fertilization measured after 3 days. To be noted: in vivo. The data set is classed as organism-based, Danio rerio. A digest of the protocol:
(§2)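 AB wild-type zebrafish embryos dechorionated with pronase at 48 hpf, 3 per well in methylene blue-free E3 medium. Dosed at 5 uM from 10 mM DMSO stocks (1% v/v DMSO). Kept at 28 °C for 72 h without food; survival scored at day 5 versus vehicle controls. Two experiments, each in triplicate.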

Data set [4] is described as follows: Toxicity in zebrafish assessed as mortality rate at 5 uM measured after 72 hrs. The format is organism-based, Danio rerio. The note with it: in vivo, read-out: Activity. A digest of the protocol: as §2
Data set [5] can be described thus: Cytotoxicity against mouse SMB.s15 cells at 20 uM after 5 days by MTT assay. The format is cell-based. The note with it: smb.s15, 120 h. A digest of the protocol: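 SMB.s15 cells at 12,000 cells/well, exposed to compound for 5 days at 37 °C (DMSO stock diluted via HBSS into medium). Viability measured by MTT assay per the reagent's standard protocol.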
On the technique in general: Formazan colour is commonly taken as a measure of viable cells.

The species entered for data set [6] is Danio rerio. The data set is described as §1. The format is organism-based. The note with it: in vivo, 72 h, 5 µM. A digest of the protocol: as §2

As usually defined, the EC50 is the concentration that produces a half-maximal response. As for `O=C(Nc1ccc(N2CCOCC2)cc1)C(=O)c1c[nH]c2c(Cl)cccc12`, the EC50 in data set [1] is 7.2 nM. In addition, the Activity result in data set [2] and in data set [5] was “Non-toxic” throughout. Besides, the survival at 72 h, 5 µM in data set [3] is 100%. For the same compound, in data set [4], the mortality at 72 h, 5 µM worked out at 20%.
Take `COc1ccc(NC(=O)C(=O)c2c[nH]c3ccc(C)cc23)cc1`: the 50% effective concentration (EC50) in data set [1] amounted to 880 nM. The Activity result in data set [2] and in data set [5] was “Non-toxic” throughout. In addition, the survival at 72 h, 5 µM in data set [3] is 100%.
As for `O=C(Nc1ccc(-n2cccc2)cc1)C(=O)c1c[nH]c2cc(Cl)ccc12`, the half-maximal effective concentration (EC50) in data set [1] was determined as 17 nM. The Activity entry in data set [2] is recorded as “Non-toxic”; in data set [6], “Toxic”; in data set [5], “Non-toxic”.
Take `Cn1cc(C(=O)C(=O)Nc2ccc(-n3cccc3)cc2)c2ccccc21`: in data set [1], the concentration giving a half-maximal response (EC50) amounted to 170 nM. The Activity result in data set [2] and in data set [5] was “Non-toxic” throughout. Also, the survival at 72 h, 5 µM in data set [3] was determined as 100%.
On to `COc1ccc(NC(=O)C(=O)c2cn(C)c3ccccc23)cc1`, for which, in data set [1], the EC50 was 68 nM. In addition, the Activity entry is “Non-toxic” in data set [2], “Toxic” in data set [6] and “Non-toxic” in data set [5].
As to `Cc1cccc2c(C(=O)C(=O)Nc3ccc(N4CCOCC4)cc3)c[nH]c12`, the EC50 in data set [1] amounted to 16 nM. In addition, the Activity entry in data set [2] and in data set [5] was “Non-toxic” each time. For the same compound, in data set [3], the survival at 72 h, 5 µM amounted to 100%. The mortality at 72 h, 5 µM in data set [4] came out at 20%.
For `O=C(Nc1ccc(-n2cccc2)cc1)C(=O)c1c[nH]c2cc(F)ccc12`, the EC50 in data set [1] stood at 7.7 nM. For the same compound, the Activity result in data set [2] and in data set [5] was “Non-toxic” each time. Further, in data set [3], the survival at 72 h, 5 µM stood at 100%.
With `Cc1ccc(NC(=O)C(=O)c2c[nH]c3ccc(Cl)cc23)cc1`, the concentration for a half-maximal effect (EC50) in data set [1] came to 560 nM. The Activity result in data set [2] and in data set [5] was “Non-toxic” throughout. Also, in data set [3], the survival at 72 h, 5 µM was 100%. Also, the mortality at 72 h, 5 µM in data set [4] was determined as 20%.
As for `O=C(Nc1ccc(N2CCOCC2)cc1)C(=O)c1c[nH]c2cc(Cl)ccc12`, the EC50 in data set [1] was found to be 7.3 nM. In addition, the Activity entry in data set [2] and in data set [5] was “Non-toxic” each time. The mortality at 72 h, 5 µM in data set [4] amounted to 20%.
`Cc1ccc2c(C(=O)C(=O)Nc3ccccc3)c[nH]c2c1`: the EC50 in data set [1] stood at 44 nM. Further, the Activity result in data set [2] and in data set [5] was “Non-toxic” each time. For the same compound, the survival at 72 h, 5 µM in data set [3] was determined as 100%.
In the case of `Cc1ccc(NC(=O)C(=O)c2c[nH]c3cccc(C)c23)cc1`, in data set [1], the EC50 was > 20000 nM. The Activity result in data set [2] and in data set [5] was “Non-toxic” each time. In addition, the survival at 72 h, 5 µM in data set [3] came out at 100%. In addition, the mortality at 72 h, 5 µM in data set [4] is 20%.
On to `Cc1ccc2[nH]cc(C(=O)C(=O)Nc3ccccc3)c2c1`, for which, in data set [1], the EC50 came out at 11500 nM. Further, the Activity entry in data set [2] and in data set [5] was “Non-toxic” throughout. Also, the survival at 72 h, 5 µM in data set [3] amounted to 100%.
Regarding `O=C(Nc1ccccc1)C(=O)c1c[nH]c2cc(Cl)ccc12`, in data set [1], the concentration for a half-maximal effect (EC50) is 74 nM. Also, the Activity result in data set [2] and in data set [5] was “Non-toxic” in each case. Moreover, the survival at 72 h, 5 µM in data set [3] came out at 100%.
`COc1ccc(NC(=O)C(=O)c2c[nH]c3cccc(C)c23)cc1`: in data set [1], the EC50 turned out to be 2360 nM. The Activity result in data set [2] and in data set [5] was “Non-toxic” each time. Besides, the survival at 72 h, 5 µM in data set [3] worked out at 100%.
For the compound `COc1ccc(NC(=O)C(=O)c2c[nH]c3c(C)cccc23)cc1`, the EC50 in data set [1] came out at 150 nM. Further, the Activity entry in data set [2] and in data set [5] was “Non-toxic” in each case. Besides, in data set [3], the survival at 72 h, 5 µM was 100%.
With `Cn1cc(C(=O)C(=O)Nc2ccc(-n3cccc3)cc2)c2ccc(Cl)cc21`, the EC50 in data set [1] came to 270 nM. Besides, the Activity entry in data set [2] and in data set [5] was “Non-toxic” throughout. Further, in data set [3], the survival at 72 h, 5 µM amounted to 100%.
